Laboratory results reported in ChEMBL document CHEMBL1806357, “A regioselective synthesis of some new pyrazol-1'-ylpyrazolo[1,5-a]pyrimidines in aqueous medium and their evaluation as antimicrobial agents” (2011).
In brackets after ≈: the same amount, converted by molar mass.

Experiments:
Bacillus cereus [1] = assay: Antibacterial activity against Bacillus cereus ATCC 11778 after 24 hrs by broth microdilution method; type: functional
Bacillus cereus [2] = assay: Antibacterial activity against Bacillus cereus ATCC 11778 at 1 mg/ml after 24 hrs by agar-well diffusion technique; type: functional; settings: ATCC 11778, 24 h, read-out: DIZ
Staphylococcus aureus [3] = assay: Antibacterial activity against Staphylococcus aureus ATCC 9144 at 1 mg/ml after 24 hrs by agar-well diffusion technique; type: functional; settings: ATCC 9144, 24 h, read-out: DIZ
Escherichia coli [4] = assay: Antibacterial activity against Escherichia coli ATCC 8739 after 24 hrs by broth microdilution method; type: functional
Pseudomonas aeruginosa [5] = assay: Antibacterial activity against Pseudomonas aeruginosa ATCC 25668 at 1 mg/ml after 24 hrs by agar-well diffusion technique; type: functional; settings: ATCC 25668, 24 h, read-out: DIZ
Escherichia coli [6] = assay: Antibacterial activity against Escherichia coli ATCC 8739 at 1 mg/ml after 24 hrs by agar-well diffusion technique; type: functional; settings: ATCC 8739, 24 h, read-out: DIZ
Pseudomonas aeruginosa [7] = assay: Antibacterial activity against Pseudomonas aeruginosa ATCC 25668 after 24 hrs by broth microdilution method; type: functional
Staphylococcus aureus [8] = assay: Antibacterial activity against Staphylococcus aureus ATCC 9144 at 2 mg/ml after 24 hrs by agar-well diffusion technique; type: functional; settings: ATCC 9144, 24 h, read-out: DIZ
Method in brief: (§1)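 Agar-well diffusion used MHA seeded with 24 h cultures at 0.5 McFarland (1 × 10^6 CFU/ml). 100 µl of compound (2 mg/ml in DMSO, filter-sterilized) went into each 6 mm well. Plates were incubated upright at 37 ± 1 °C for 24 h, and the inhibition zone diameter was measured in mm. DMSO was the negative control. Values are the mean of three replicates.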

Bacillus cereus [9] = assay: Antibacterial activity against Bacillus cereus ATCC 11778 at 2 mg/ml after 24 hrs by agar-well diffusion technique; type: functional; settings: ATCC 11778, 24 h, read-out: DIZ; method in brief: as §1
Staphylococcus aureus [10] = assay: Antibacterial activity against Staphylococcus aureus ATCC 9144 after 24 hrs by broth microdilution method; type: functional
Pseudomonas aeruginosa [11] = assay: Antibacterial activity against Pseudomonas aeruginosa ATCC 25668 at 2 mg/ml after 24 hrs by agar-well diffusion technique; type: functional; settings: ATCC 25668, 24 h, read-out: DIZ; method in brief: as §1
Escherichia coli [12] = assay: Antibacterial activity against Escherichia coli ATCC 8739 at 2 mg/ml after 24 hrs by agar-well diffusion technique; type: functional; settings: ATCC 8739, 24 h, read-out: DIZ; method in brief: as §1
Alternaria alternata [13] = assay: Antifungal activity against Alternaria alternata at 200 ug/ml after 7 days by poisoned food technique relative to control; type: functional
Method in brief: (§2)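 Poisoned food technique with soil-isolated fungi on PDA. Compound from a 1 mg/ml DMSO stock was added to molten agar at 40 ± 2 °C to give 10, 50, 100 or 200 µg/ml. A 6 mm mycelial disc from a 6-day culture was placed centrally, and plates were held at 28 ± 1 °C. Radial growth was measured after 7 days, and % inhibition was calculated against PDA/DMSO control, in triplicate.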

Alternaria alternata [14] = assay: Antifungal activity against Alternaria alternata at 50 ug/ml after 7 days by poisoned food technique relative to control; type: functional; method in brief: as §2
Fusarium oxysporum [15] = assay: Antifungal activity against Fusarium oxysporum at 100 ug/ml after 7 days by poisoned food technique relative to control; type: functional; method in brief: as §2
Fusarium oxysporum [16] = assay: Antifungal activity against Fusarium oxysporum at 50 ug/ml after 7 days by poisoned food technique relative to control; type: functional; method in brief: as §2
Helminthosporium [17] = assay: Antifungal activity against Helminthosporium sp. at 100 ug/ml after 7 days by poisoned food technique relative to control; type: functional; method in brief: as §2
Fusarium oxysporum [18] = assay: Antifungal activity against Fusarium oxysporum at 10 ug/ml after 7 days by poisoned food technique relative to control; type: functional; method in brief: as §2
Fusarium oxysporum [19] = assay: Antifungal activity against Fusarium oxysporum at 200 ug/ml after 7 days by poisoned food technique relative to control; type: functional; method in brief: as §2
Aspergillus terreus [20] = assay: Antifungal activity against Aspergillus terreus at 10 ug/ml after 7 days by poisoned food technique relative to control; type: functional; method in brief: as §2
Alternaria alternata [21] = assay: Antifungal activity against Alternaria alternata at 100 ug/ml after 7 days by poisoned food technique relative to control; type: functional; method in brief: as §2
Aspergillus terreus [22] = assay: Antifungal activity against Aspergillus terreus at 100 ug/ml after 7 days by poisoned food technique relative to control; type: functional; method in brief: as §2
Alternaria alternata [23] = assay: Antifungal activity against Alternaria alternata at 10 ug/ml after 7 days by poisoned food technique relative to control; type: functional; method in brief: as §2
Aspergillus terreus [24] = assay: Antifungal activity against Aspergillus terreus at 50 ug/ml after 7 days by poisoned food technique relative to control; type: functional; method in brief: as §2
Helminthosporium [25] = assay: Antifungal activity against Helminthosporium sp. at 10 ug/ml after 7 days by poisoned food technique relative to control; type: functional; method in brief: as §2
Helminthosporium [26] = assay: Antifungal activity against Helminthosporium sp. at 200 ug/ml after 7 days by poisoned food technique relative to control; type: functional; method in brief: as §2
Aspergillus terreus [27] = assay: Antifungal activity against Aspergillus terreus at 200 ug/ml after 7 days by poisoned food technique relative to control; type: functional; method in brief: as §2
Helminthosporium [28] = assay: Antifungal activity against Helminthosporium sp. at 50 ug/ml after 7 days by poisoned food technique relative to control; type: functional; method in brief: as §2
Escherichia coli [29] = assay: Antibacterial activity against Escherichia coli ATCC 8739 at 4 ug/ml after 24 hrs by agar-well diffusion technique; type: functional, organism-based
Method in brief: (§3)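 Agar-well diffusion. Bacteria were kept at 5–8 °C on Brain Heart Infusion agar. Inocula came from 24 h cultures adjusted to 0.5 McFarland (1 × 10^6 CFU/ml). 100 µl was seeded into 20 ml molten Mueller Hinton agar. 6 mm wells received 100 µl of sample, with gentamicin standard at 4 µg/ml and DMSO as negative control. Plates ran 24 h at 37 ± 1 °C; inhibition zone diameter in mm.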

Staphylococcus aureus [30] = assay: Antibacterial activity against Staphylococcus aureus ATCC 9144 at 4 ug/ml after 24 hrs by agar-well diffusion technique; type: functional, organism-based; method in brief: as §3
Pseudomonas aeruginosa [31] = assay: Antibacterial activity against Pseudomonas aeruginosa ATCC 25668 at 4 ug/ml after 24 hrs by agar-well diffusion technique; type: functional, organism-based; method in brief: as §3
Bacillus cereus [32] = assay: Antibacterial activity against Bacillus cereus ATCC 11778 at 4 ug/ml after 24 hrs by agar-well diffusion technique; type: functional, organism-based; method in brief: as §3

Row | Molecule | MIC (Bacillus cereus [1]; ATCC 11778, 24 h) [µg/mL] | MIC (Escherichia coli [4]; ATCC 8739, 24 h) [µg/mL] | MIC (Pseudomonas aeruginosa [7]; ATCC 25668, 24 h) [µg/mL] | zone of inhibition at 2000 µg/mL (Staphylococcus aureus [8]) [mm] | zone of inhibition at 2000 µg/mL (Bacillus cereus [9]) [mm] | MIC (Staphylococcus aureus [10]; ATCC 9144, 24 h) [µg/mL] | zone of inhibition at 2000 µg/mL (Pseudomonas aeruginosa [11]) [mm] | zone of inhibition at 2000 µg/mL (Escherichia coli [12]) [mm] | Activity (Alternaria alternata [13]) [%] | Activity (Alternaria alternata [14]) [%] | Activity (Fusarium oxysporum [15]) [%] | Activity (Fusarium oxysporum [16]) [%] | Activity (Helminthosporium [17]) [%] | Activity (Fusarium oxysporum [18]) [%] | Activity (Fusarium oxysporum [19]) [%] | Activity (Aspergillus terreus [20]) [%] | Activity (Alternaria alternata [21]) [%] | Activity (Aspergillus terreus [22]) [%] | Activity (Alternaria alternata [23]) [%] | Activity (Aspergillus terreus [24]) [%] | other results
1 | CC(=O)NC[C@H]1CN(c2ccc(N3CCOCC3)c(F)c2)C(=O)O1 [LINEZOLID] | > 100 | > 100 | > 100 |  |  |  |  |  |  |  |  |  |  |  |  |  |  |  |  |  | zone of inhibition at 1000 µg/mL (Bacillus cereus [2]): 10 mm; zone of inhibition at 1000 µg/mL (Staphylococcus aureus [3]): 18 mm; zone of inhibition at 1000 µg/mL (Pseudomonas aeruginosa [5]): 8.5 mm; zone of inhibition at 1000 µg/mL (Escherichia coli [6]): 12 mm
2 | Cc1ccc(-c2cc(C)nn2-c2cc3nc(C)cc(-c4ccc(C)cc4)n3n2)cc1 | 100 (≈ 254 µM) | 50 (≈ 127 µM) | 100 (≈ 254 µM) | 8 | 8.5 | 100 (≈ 254 µM) | 8 | 10.5 |  |  |  |  |  |  |  |  |  |  |  |  | 
3 | Cc1cc(-c2ccc(Cl)cc2)n2nc(-n3nc(C)cc3-c3ccc(Cl)cc3)cc2n1 | 50 (≈ 115 µM) | 25 (≈ 57.6 µM) | 100 (≈ 230 µM) | 9 | 13 | 100 (≈ 230 µM) | 10 | 13 | 0 | 0 | 9.8 | 3.27 | 17.7 | 1.63 | 16.3 | 0 | 0 | 2.5 | 0 | 0 | Activity (Helminthosporium [25]): 11.1%; Activity (Helminthosporium [26]): 36.6%; Activity (Aspergillus terreus [27]): 12.5%; Activity (Helminthosporium [28]): 15.5%
4 | Cc1cc(-c2cccs2)n2nc(-n3nc(C)cc3-c3cccs3)cc2n1 | > 200 | 200 (≈ 530 µM) | 200 (≈ 530 µM) | 8 | 8 | 200 (≈ 530 µM) | 8 | 8 |  |  |  |  |  |  |  |  |  |  |  |  | 
5 | Cc1cc(-c2ccc(Br)cc2)n2nc(-n3nc(C)cc3-c3ccc(Br)cc3)cc2n1 | > 100 | > 100 | > 100 | 8 | 8 | > 100 | 8 | 8 |  |  |  |  |  |  |  |  |  |  |  |  | 
6 | Cc1nn(-c2cc3nc(C)c4c(n3n2)CCC4)c2c1CCC2 | 400 (≈ 1360 µM) | > 400 | > 400 | 7 | 7 | 400 (≈ 1360 µM) | 7 | 7 |  |  |  |  |  |  |  |  |  |  |  |  | 
7 | GENTAMICIN |  |  |  |  |  |  |  |  |  |  |  |  |  |  |  |  |  |  |  |  | MIC (Bacillus cereus [1]): 4 µg/mL; MIC (Staphylococcus aureus [10]): 2 µg/mL; inhibition zone (IZ) (Escherichia coli [29]): 24 mm; inhibition zone (IZ) (Staphylococcus aureus [30]): 14 mm; inhibition zone (IZ) (Pseudomonas aeruginosa [31]): 12 mm; inhibition zone (IZ) (Bacillus cereus [32]): 14 mm; MIC (Escherichia coli [4]): 4 µg/mL; MIC (Pseudomonas aeruginosa [7]): 2 µg/mL
8 | COc1ccc(-c2cc(C)nn2-c2cc3nc(C)cc(-c4ccc(OC)cc4)n3n2)cc1 | > 100 | > 100 | > 100 | 8 | 8 | > 100 | 8 | 8 | 11.1 | 0 | 26.2 | 3.27 | 27.7 | 6.55 | 20 | 2.5 | 11.1 | 7.5 | 0 | 6.25 | Activity (Helminthosporium [25]): 0%; Activity (Helminthosporium [26]): 62.2%; Activity (Aspergillus terreus [27]): 11.3%; Activity (Helminthosporium [28]): 0%
9 | Cc1cc(-c2ccccc2)n2nc(-n3nc(C)cc3-c3ccccc3)cc2n1 | 200 (≈ 547 µM) | 200 (≈ 547 µM) | > 200 | 8 | 8 | 200 (≈ 547 µM) | 7.5 | 8 | 20.7 | 20.7 | 3.65 | 6.09 | 0 | 8.53 | 2.4 | 7.4 | 19.5 | 19.2 | 18.2 | 13.5 | Activity (Helminthosporium [25]): 0%; Activity (Helminthosporium [26]): 0%; Activity (Aspergillus terreus [27]): 19.7%; Activity (Helminthosporium [28]): 0%
